# Results published in ChEMBL document CHEMBL1938268, “Synthesis, characterization and in vitro biological evaluation of some novel diarylsulfonylureas as potential cytotoxic and antimicrobial agents” (Bioorg Med Chem Lett, 2012).
# Test system: not listed separately
# Assay: Toxicity against Brine shrimp nauplii after 24 hrs
# Format: organism-based
# Details: artemia salina, in vivo; read-out: ED50
# Method in brief: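 Artemia salina nauplii hatched 38 h in sterile brine (sea salt 38 g/L, pH 8.5) under aeration; 10 nauplii per vial exposed to graded compound concentrations in 5 mL final volume, 37 °C, 24 h under incandescent light. Survivors counted; percent lethality versus vehicle-treated controls; ED50 from probit analysis; podophyllotoxin positive control.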
row,SMILES,LC50 at 24 h
1,Cc1ccc(S(=O)(=O)NC(=O)Nc2ccccc2C(=O)/C=C/C=C/c2ccccc2)cc1,18.2 µg/mL
2,Cc1ccc(S(=O)(=O)NC(=O)Nc2ccccc2C(=O)/C=C/c2c3ccccc3cc3ccccc23)cc1,44.3 µg/mL
3,Cc1ccc(S(=O)(=O)NC(=O)Nc2ccccc2C(=O)/C=C/c2ccc(O)cc2)cc1,24.3 µg/mL
4,Cc1ccc(S(=O)(=O)NC(=O)Nc2ccccc2C(=O)/C=C/c2cccc(Br)c2)cc1,4.02 µg/mL
5,CCOc1cc(/C=C/C(=O)c2ccccc2NC(=O)NS(=O)(=O)c2ccc(C)cc2)ccc1O,19.2 µg/mL

# Test system: Bacillus subtilis
# Assay: Antibacterial activity against Bacillus subtilis NCIM 2063 after 24 hrs by agar well diffusion assay
# Format: functional
# Details: NCIM 2063, 24 h
# Method in brief: (§1)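 Agar well diffusion per NCCLS; NCIM standard strains. Nutrient agar seeded with 0.1 mL bacterial suspension in sterile 0.85% saline at 10⁵ CFU/mL. Plates in triplicate, 37 0.5 °C, 24 h. MIC taken as lowest concentration giving complete growth inhibition.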
row,SMILES,MIC
1,Cc1ccc(S(=O)(=O)NC(=O)Nc2ccccc2C(=O)/C=C/C=C/c2ccccc2)cc1,128 µg/mL
2,Cc1ccc(S(=O)(=O)NC(=O)Nc2ccccc2C(=O)/C=C/c2c3ccccc3cc3ccccc23)cc1,512 µg/mL
3,Cc1ccc(S(=O)(=O)NC(=O)Nc2ccccc2C(=O)/C=C/c2ccc(O)cc2)cc1,256 µg/mL
4,Cc1ccc(S(=O)(=O)NC(=O)Nc2ccccc2C(=O)/C=C/c2cccc(Br)c2)cc1,16 µg/mL
5,CCOc1cc(/C=C/C(=O)c2ccccc2NC(=O)NS(=O)(=O)c2ccc(C)cc2)ccc1O,128 µg/mL

# Test system: Staphylococcus aureus
# Assay: Antibacterial activity against Staphylococcus aureus NCIM 2079 after 24 hrs by agar well diffusion assay
# Format: functional
# Details: NCIM 2079, 24 h
# Method in brief: as §1
row,SMILES,MIC
1,Cc1ccc(S(=O)(=O)NC(=O)Nc2ccccc2C(=O)/C=C/C=C/c2ccccc2)cc1,128 µg/mL
2,Cc1ccc(S(=O)(=O)NC(=O)Nc2ccccc2C(=O)/C=C/c2c3ccccc3cc3ccccc23)cc1,512 µg/mL
3,Cc1ccc(S(=O)(=O)NC(=O)Nc2ccccc2C(=O)/C=C/c2ccc(O)cc2)cc1,256 µg/mL
4,Cc1ccc(S(=O)(=O)NC(=O)Nc2ccccc2C(=O)/C=C/c2cccc(Br)c2)cc1,64 µg/mL
5,CCOc1cc(/C=C/C(=O)c2ccccc2NC(=O)NS(=O)(=O)c2ccc(C)cc2)ccc1O,128 µg/mL

# Test system: Micrococcus luteus
# Assay: Antibacterial activity against Micrococcus luteus NCIM 2155 after 24 hrs by agar well diffusion assay
# Format: functional
# Details: NCIM 2155, 24 h
# Method in brief: as §1
row,SMILES,MIC
1,Cc1ccc(S(=O)(=O)NC(=O)Nc2ccccc2C(=O)/C=C/C=C/c2ccccc2)cc1,256 µg/mL
2,Cc1ccc(S(=O)(=O)NC(=O)Nc2ccccc2C(=O)/C=C/c2c3ccccc3cc3ccccc23)cc1,512 µg/mL
3,Cc1ccc(S(=O)(=O)NC(=O)Nc2ccccc2C(=O)/C=C/c2ccc(O)cc2)cc1,128 µg/mL
4,Cc1ccc(S(=O)(=O)NC(=O)Nc2ccccc2C(=O)/C=C/c2cccc(Br)c2)cc1,16 µg/mL
5,CCOc1cc(/C=C/C(=O)c2ccccc2NC(=O)NS(=O)(=O)c2ccc(C)cc2)ccc1O,512 µg/mL

# Test system: Pseudomonas aeruginosa
# Assay: Antibacterial activity against Pseudomonas aeruginosa NCIM 2036 after 24 hrs by agar well diffusion assay
# Format: functional
# Details: NCIM 2036, 24 h
# Method in brief: as §1
row,SMILES,MIC
1,Cc1ccc(S(=O)(=O)NC(=O)Nc2ccccc2C(=O)/C=C/C=C/c2ccccc2)cc1,128 µg/mL
2,Cc1ccc(S(=O)(=O)NC(=O)Nc2ccccc2C(=O)/C=C/c2c3ccccc3cc3ccccc23)cc1,512 µg/mL
3,Cc1ccc(S(=O)(=O)NC(=O)Nc2ccccc2C(=O)/C=C/c2ccc(O)cc2)cc1,256 µg/mL
4,Cc1ccc(S(=O)(=O)NC(=O)Nc2ccccc2C(=O)/C=C/c2cccc(Br)c2)cc1,32 µg/mL
5,CCOc1cc(/C=C/C(=O)c2ccccc2NC(=O)NS(=O)(=O)c2ccc(C)cc2)ccc1O,128 µg/mL

# Test system: Klebsiella pneumoniae
# Assay: Antibacterial activity against Klebsiella pneumoniae NCIM 5082 after 24 hrs by agar well diffusion assay
# Format: functional
# Details: NCIM 5082, 24 h
# Method in brief: as §1
row,SMILES,MIC
1,Cc1ccc(S(=O)(=O)NC(=O)Nc2ccccc2C(=O)/C=C/C=C/c2ccccc2)cc1,256 µg/mL
2,Cc1ccc(S(=O)(=O)NC(=O)Nc2ccccc2C(=O)/C=C/c2c3ccccc3cc3ccccc23)cc1,512 µg/mL
3,Cc1ccc(S(=O)(=O)NC(=O)Nc2ccccc2C(=O)/C=C/c2ccc(O)cc2)cc1,128 µg/mL
4,Cc1ccc(S(=O)(=O)NC(=O)Nc2ccccc2C(=O)/C=C/c2cccc(Br)c2)cc1,128 µg/mL
5,CCOc1cc(/C=C/C(=O)c2ccccc2NC(=O)NS(=O)(=O)c2ccc(C)cc2)ccc1O,512 µg/mL

# Test system: Escherichia coli
# Assay: Antibacterial activity against Escherichia coli NCIM 2065 after 24 hrs by agar well diffusion assay
# Format: functional
# Details: NCIM 2065, 24 h
# Method in brief: as §1
row,SMILES,MIC
1,Cc1ccc(S(=O)(=O)NC(=O)Nc2ccccc2C(=O)/C=C/C=C/c2ccccc2)cc1,128 µg/mL
2,Cc1ccc(S(=O)(=O)NC(=O)Nc2ccccc2C(=O)/C=C/c2c3ccccc3cc3ccccc23)cc1,512 µg/mL
3,Cc1ccc(S(=O)(=O)NC(=O)Nc2ccccc2C(=O)/C=C/c2ccc(O)cc2)cc1,128 µg/mL
4,Cc1ccc(S(=O)(=O)NC(=O)Nc2ccccc2C(=O)/C=C/c2cccc(Br)c2)cc1,16 µg/mL
5,CCOc1cc(/C=C/C(=O)c2ccccc2NC(=O)NS(=O)(=O)c2ccc(C)cc2)ccc1O,64 µg/mL

# Test system: Proteus vulgaris
# Assay: Antibacterial activity against Proteus vulgaris NCIM 2813 after 24 hrs by agar well diffusion assay
# Format: functional
# Details: NCIM 2813, 24 h
# Method in brief: as §1
row,SMILES,MIC
1,Cc1ccc(S(=O)(=O)NC(=O)Nc2ccccc2C(=O)/C=C/C=C/c2ccccc2)cc1,256 µg/mL
2,Cc1ccc(S(=O)(=O)NC(=O)Nc2ccccc2C(=O)/C=C/c2c3ccccc3cc3ccccc23)cc1,512 µg/mL
3,Cc1ccc(S(=O)(=O)NC(=O)Nc2ccccc2C(=O)/C=C/c2ccc(O)cc2)cc1,128 µg/mL
4,Cc1ccc(S(=O)(=O)NC(=O)Nc2ccccc2C(=O)/C=C/c2cccc(Br)c2)cc1,16 µg/mL
5,CCOc1cc(/C=C/C(=O)c2ccccc2NC(=O)NS(=O)(=O)c2ccc(C)cc2)ccc1O,512 µg/mL

# Test system: Candida albicans
# Assay: Antifungal activity against Candida albicans NCIM 3102 after 48 hrs by agar well diffusion assay
# Format: functional
# Details: NCIM 3102, 48 h
# Method in brief: (§2)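 Fungal spore suspensions in sterile distilled water set to final 10⁶ CFU/mL; 0.1 mL spread on Potato-Dextrose-Agar. NCCLS agar well diffusion with NCIM standard strains: 6 mm wells given 0.1 mL compound diluted in 1% DMSO, final 16 to 512 µg/mL. Triplicate plates held 48 h at 28 0.2 °C. MIC is lowest concentration fully inhibiting growth.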
row,SMILES,MIC
1,Cc1ccc(S(=O)(=O)NC(=O)Nc2ccccc2C(=O)/C=C/C=C/c2ccccc2)cc1,256 µg/mL
2,Cc1ccc(S(=O)(=O)NC(=O)Nc2ccccc2C(=O)/C=C/c2c3ccccc3cc3ccccc23)cc1,512 µg/mL
3,Cc1ccc(S(=O)(=O)NC(=O)Nc2ccccc2C(=O)/C=C/c2ccc(O)cc2)cc1,128 µg/mL
4,Cc1ccc(S(=O)(=O)NC(=O)Nc2ccccc2C(=O)/C=C/c2cccc(Br)c2)cc1,128 µg/mL
5,CCOc1cc(/C=C/C(=O)c2ccccc2NC(=O)NS(=O)(=O)c2ccc(C)cc2)ccc1O,512 µg/mL

# Test system: Aspergillus niger
# Assay: Antifungal activity against Aspergillus niger NCIM 548 after 48 hrs by agar well diffusion assay
# Format: functional
# Details: NCIM 548, 48 h
# Method in brief: as §2
row,SMILES,MIC
1,Cc1ccc(S(=O)(=O)NC(=O)Nc2ccccc2C(=O)/C=C/C=C/c2ccccc2)cc1,256 µg/mL
2,Cc1ccc(S(=O)(=O)NC(=O)Nc2ccccc2C(=O)/C=C/c2c3ccccc3cc3ccccc23)cc1,512 µg/mL
3,Cc1ccc(S(=O)(=O)NC(=O)Nc2ccccc2C(=O)/C=C/c2ccc(O)cc2)cc1,128 µg/mL
4,Cc1ccc(S(=O)(=O)NC(=O)Nc2ccccc2C(=O)/C=C/c2cccc(Br)c2)cc1,64 µg/mL
5,CCOc1cc(/C=C/C(=O)c2ccccc2NC(=O)NS(=O)(=O)c2ccc(C)cc2)ccc1O,512 µg/mL

# Test system: Aspergillus oryzae
# Assay: Antifungal activity against Aspergillus oryzae NCIM 643 after 48 hrs by agar well diffusion assay
# Format: functional
# Details: NCIM 643, 48 h
# Method in brief: as §2
row,SMILES,MIC
1,Cc1ccc(S(=O)(=O)NC(=O)Nc2ccccc2C(=O)/C=C/C=C/c2ccccc2)cc1,256 µg/mL
2,Cc1ccc(S(=O)(=O)NC(=O)Nc2ccccc2C(=O)/C=C/c2c3ccccc3cc3ccccc23)cc1,512 µg/mL
3,Cc1ccc(S(=O)(=O)NC(=O)Nc2ccccc2C(=O)/C=C/c2ccc(O)cc2)cc1,128 µg/mL
4,Cc1ccc(S(=O)(=O)NC(=O)Nc2ccccc2C(=O)/C=C/c2cccc(Br)c2)cc1,128 µg/mL
5,CCOc1cc(/C=C/C(=O)c2ccccc2NC(=O)NS(=O)(=O)c2ccc(C)cc2)ccc1O,512 µg/mL

# Test system: Penicillium chrysogenum
# Assay: Antifungal activity against Penicillium chrysogenum NCIM 738 after 48 hrs by agar well diffusion assay
# Format: functional
# Details: NCIM 738, 48 h
# Method in brief: as §2
row,SMILES,MIC
1,Cc1ccc(S(=O)(=O)NC(=O)Nc2ccccc2C(=O)/C=C/C=C/c2ccccc2)cc1,256 µg/mL
2,Cc1ccc(S(=O)(=O)NC(=O)Nc2ccccc2C(=O)/C=C/c2c3ccccc3cc3ccccc23)cc1,512 µg/mL
3,Cc1ccc(S(=O)(=O)NC(=O)Nc2ccccc2C(=O)/C=C/c2ccc(O)cc2)cc1,128 µg/mL
4,Cc1ccc(S(=O)(=O)NC(=O)Nc2ccccc2C(=O)/C=C/c2cccc(Br)c2)cc1,128 µg/mL
5,CCOc1cc(/C=C/C(=O)c2ccccc2NC(=O)NS(=O)(=O)c2ccc(C)cc2)ccc1O,512 µg/mL

# Test system: Bacillus pumilus
# Assay: Antibacterial activity against Bacillus pumilus NCIM 2327 after 24 hrs by agar well diffusion assay
# Details: NCIM 2327, 24 h
row,SMILES,MIC
1,Cc1ccc(S(=O)(=O)NC(=O)Nc2ccccc2C(=O)/C=C/C=C/c2ccccc2)cc1,128 µg/mL
2,Cc1ccc(S(=O)(=O)NC(=O)Nc2ccccc2C(=O)/C=C/c2c3ccccc3cc3ccccc23)cc1,512 µg/mL
3,Cc1ccc(S(=O)(=O)NC(=O)Nc2ccccc2C(=O)/C=C/c2ccc(O)cc2)cc1,128 µg/mL
4,Cc1ccc(S(=O)(=O)NC(=O)Nc2ccccc2C(=O)/C=C/c2cccc(Br)c2)cc1,16 µg/mL
5,CCOc1cc(/C=C/C(=O)c2ccccc2NC(=O)NS(=O)(=O)c2ccc(C)cc2)ccc1O,64 µg/mL
